VIM-2 inhibitor: inhibitors of Pseudomonas aeruginosa VIM-2 metallo-beta-lactamase | inhibition, % at 5.6 µM | 0.89% of 290,000 active | purified VIM-2, nitrocefin hydrolysis, epi-absorbance fluorescence;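 active = inhibition above the mean of all tested compounds plus 3 SD, cutoff set per screening run, cut at about 7.5% in these data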;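 note: red hydrolysis product quenches plate fluorescence so inhibitors raise well fluorescence; 0% = enzyme with DMSO and 100% = DMSO without enzyme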
dFosB act-1: activators of mouse delta FosB homodimer | P13346 | purified delta FosB, TAMRA-CDK5 oligo fluorescence polarization; percent of positive-control signal above neutral wells | activation, % at 25 µM | 0.99% of 340,000 active | AID 493131;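 active = mean activation above about 17%, with every replicate also reaching it, limit read from the data, passing the limit was not always enough; inconclusive = only one of the two conditions met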
Target sequence (P13346 whole entry, looked up): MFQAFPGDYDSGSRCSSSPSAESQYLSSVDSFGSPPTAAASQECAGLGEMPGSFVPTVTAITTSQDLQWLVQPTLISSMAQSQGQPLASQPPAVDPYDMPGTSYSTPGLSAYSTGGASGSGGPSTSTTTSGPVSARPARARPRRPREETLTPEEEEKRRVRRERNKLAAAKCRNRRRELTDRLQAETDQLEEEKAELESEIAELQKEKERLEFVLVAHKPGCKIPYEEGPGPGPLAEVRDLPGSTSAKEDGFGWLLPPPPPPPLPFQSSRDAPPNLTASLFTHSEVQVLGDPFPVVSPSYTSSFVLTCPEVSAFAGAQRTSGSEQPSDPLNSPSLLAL
IMP-1 inhibitor: inhibitors of Pseudomonas aeruginosa IMP-1 metallo-beta-lactamase | purified IMP-1, nitrocefin hydrolysis, epi-absorbance fluorescence | inhibition, % at 5.6 µM | 0.45% of 290,000 active | AID 1556;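 active = inhibition above the mean plus 3 SD of all compounds in the same screening run, cut at about 4.5% in these data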;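 note: 0% = IMP-1 with DMSO and 100% = DMSO wells lacking enzyme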
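System: purified IMP-1 / Input: IMP-1 dispensed at 0.2 nM / Medium: 50 mM HEPES pH 7.1, 50 µM ZnSO4, 0.05% Brij 35 / Timing: 15 min enzyme–compound preincubation, then 25 min nitrocefin reaction, 25 °C / Technique: plate fluorescence quenching by hydrolysis product, ex 480/em 530 nm / Repeats: singlicate testing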
m5-HT2A agonist: activates the mouse 5-HT2A serotonin receptor; 0.66% of 360,000 active; CHO-K1 mHTR2A beta-arrestin complementation, luminescence; percent of 30 µM serotonin response; P35363; activation, % at 7.6 µM;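 active = activation above a run cutoff, the mean activation of all tested compounds plus 3 SD, cut at about 14% in these data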;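 note: 0% = plate median of compound wells and 100% = 30 µM serotonin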
dFosB act-2: enhances mouse delta FosB homodimer binding to DNA; shares compounds with dFosB act-1; AID 588690; activation, % at 24.9 µM; purified delta FosB, TAMRA-CDK5 oligo fluorescence polarization; normalised: neutral wells 0, positive control 100; 2,400 tested, under 10 active;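 active = highest replicate activation at or above 34% and every replicate reaching that threshold; inconclusive = meets only one of the two criteria; inactive = meets neither criterion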;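 note: higher polarization means more probe DNA bound by delta FosB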
* marks the source's active call; other numbers are inactive results; ? = inconclusive; / = no result given. Sampled rows, rich in hits. Any-hit rate of the full collection: about 2.5%.

SMILES	VIM-2 inhibitor	dFosB act-1	IMP-1 inhibitor	m5-HT2A agonist	dFosB act-2
Cc1ccsc1C(=O)NNC(=O)Nc1ccc(Cl)c(Cl)c1	0	25*	-3	-2	0
O=C(NC1c2ccccc2Oc2ccccc21)c1ccc([N+](=O)[O-])cc1	/	-3	/	5	/
Cc1nc2scc(C)n2c(=O)c1S(=O)(=O)Nc1ccc(OC(F)(F)F)cc1	-2	-14	-2	0	/
CC(C)C[C@@H](CN1CCCC1CN1C(=S)NC[C@@H]1Cc1ccc(O)cc1)N1C[C@H](Cc2ccc(O)cc2)N(CC2CCCCC2)C1=S (stereo partly drawn)	/	37*	/	-7	7
CCn1c(=O)c(C(=O)Nc2ncccc2O)c(O)c2ccccc21	-1	26*	1	4	-1
COc1cc(-c2cnc3c(NC(C)=O)cc(-c4ccccc4CN(C)C)cn23)cc(OC)c1OC	/	/	/	3	/
Cc1cccc(N2CC(C(=O)NCc3ccco3)CC2=O)c1C (stereo not drawn)	/	3	/	-7	/
CCC(CO)NC(=O)c1ccc(-c2nn(C)c(=O)c3ccccc23)cc1 (stereo not drawn)	3	-6	-4	-3	/
Cc1ccc(S(=O)(=O)NCCCN2CCCC2)cc1	-2	-1	1	-4	/
Cc1nc(SCC(=O)Nc2c(C)nn(C)c2C)c2cnn(-c3ccccc3)c2n1	-1	7	-2	-6	/
O=C(Nc1ccc(Br)cc1)c1cccc(N2C(=O)C3C4CCC(C4)C3C2=O)c1 (stereo not drawn)	-4	20*	-4	0	6
COc1ccccc1/C=C(\NC(=O)c1ccc(OC)c(OC)c1)C(=O)Nc1cc([N+](=O)[O-])ccc1C	-1	28*	-5	0	-2
CCOc1ccc(-n2nc3ccc(NC(=O)c4ccc5c(c4)OCCO5)cc3n2)cc1	0	99*	-1	-2	-10
COc1ccc(CC(=O)NNc2ncnc3c2cnn3-c2ccc(C)cc2)cc1OC	0	-3	-2	0	/
NC(=O)SC/C(=N\S(=O)(=O)c1ccccc1)Nc1ccccc1	-3	0	-3	2	/
S=C(N/N=C/c1ccccc1Cl)Nc1cccc(Cl)c1Cl	-5	36*	-3	-2	3
CC(=O)c1ccc(NC(=O)CSc2nc(N3CCOCC3)nc(N3CCOCC3)n2)cc1	0	-10	-2	3	/
COc1ccc(-c2cc3c(=O)n(CC(=O)Nc4ccc(C(C)=O)cc4)ncn3n2)cc1	-7	74*	-1	7	-2
CCCn1c(N)c(C(=O)CSc2nc3ncc(Cl)cc3[nH]2)c(=O)n(C)c1=O	/	28*	/	-7	5
COc1ccc(Cl)cc1NC(=O)Cn1nnc(C(=O)NCc2ccc3c(c2)OCO3)c1N	-1	39*	18*	2	0
COc1cccc(C(NC(C)=O)c2nc(-c3cccc(C(=O)O)c3)cs2)c1 (stereo not drawn)	/	/	/	-1	/
COCCNC(=O)CSc1ccc(-c2nc3ccccc3[nH]2)cn1	-3	-8	-3	5	/
O=C(NCc1ccccc1Cl)C1CCC(CNc2nc(=S)[nH]c3ccccc23)CC1 (stereo not drawn)	2	71*	0	-9	1
CC(=O)c1sc(NC(=O)c2oc3ccc(F)cc3c2C)nc1C	/	59*	/	0	-8
O=C(/C=C/c1ccc(Cl)cc1)Nc1nccs1	-3	23*	-4	-4	0
SMILES	VIM-2 inhibitor	dFosB act-1	IMP-1 inhibitor	m5-HT2A agonist	dFosB act-2
O=C(NCCc1ccc(Cl)cc1)C1CCC(CNc2nc(=S)[nH]c3ccccc23)CC1 (stereo not drawn)	-1	72*	-1	-5	6
O=C(N/N=C/c1ccc(Cl)c([N+](=O)[O-])c1)c1cc(-c2ccc3c4c(cccc24)CC3)n[nH]1	-2	38*	-4	1	7
COc1ccc2oc(C(=O)OCC(=O)Nc3ccc(NC(C)=O)cc3)c(C)c2c1	/	36*	/	2	-8
O=C(Nc1ccccc1N1CCOCC1)c1cccc2ccccc12	/	/	/	-4	/
CCOc1ccccc1CNC(=O)C1CCN(c2nnc(C)c3c(C)n(-c4ccc(C)cc4)nc23)CC1	-2	85*	1	-4	5
O=C(CC1NC(=S)NC1=O)c1ccc(Cl)cc1 (stereo not drawn)	-3	3	-5	3	/
COc1cccc(C(NC(C)=O)c2nc(-c3ccc(F)c(Cl)c3)cs2)c1 (stereo not drawn)	/	/	/	-2	/
CCOC(=O)c1nnsc1Nc1ccc(C)c(C)c1	-3	-9	-4	-3	/
O=C(NNS(=O)(=O)c1ccccc1F)c1ccccc1-n1cccc1	-3	3	-2	-6	/
COc1ccc(/C=C/C(=O)NC(=S)Nc2ccccn2)cc1	-1	17*	-1	2	0
COc1cc2c(cc1OC)C(c1ccc(-c3ccc(Cl)cc3Cl)o1)=NCC2	3	34*	0	-5	-30
O=C(COC(=O)c1cc(=O)[nH]c2ccccc12)NCc1ccc(F)cc1	/	-10	/	-5	/
Cc1oc(-c2ccccc2Cl)nc1CS(=O)(=O)CC(=O)NCCN1CCOCC1	-1	-1	-3	7	/
COc1ccc(-c2nc3cc(NC(=O)Cc4ccc(OC)c(OC)c4)ccc3o2)cc1	1	56*	-3	6	4
Cc1sc2c(c1C)c(=O)n(-c1cccc(C(F)(F)F)c1)c(=O)n2CC(=O)NCc1ccco1	-2	57*	1	-4	1
Cc1ccc(NC(=O)CCC(=O)NNS(=O)(=O)c2ccc(Cl)cc2)cc1C	-4	6	-3	-7	/
CN1/C(=C/C=C(C#N)C#N)C=Cc2ccccc21	-3	29*	-3	1	3
COc1cc(OC)cc(C(=O)Nc2cccc(-c3ccc(N4CCOCC4)nn3)c2)c1	/	20*	/	1	2
Cc1nc2cc(N3CCCCC3)c(NC(=O)c3ccncc3)cc2c(=O)n1Cc1ccccc1	-1	24*	4	3	6
COc1ccc(NS(=O)(=O)c2cc(NC(=O)c3cc(=O)c4ccccc4o3)ccc2OC)cc1	-1	48*	-3	-1	6
CSCc1ccc(C(=O)OCC(=O)NC2CCCC2)o1	/	/	/	6	/
N#Cc1c(C#N)c(SSc2c(C#N)c(C#N)c(N)n2-c2ccccc2)n(-c2ccccc2)c1N	/	-4	/	-2	/
COc1ccc([C@H]2CC(=O)C=C(c3ccc(Cl)c(Cl)c3)C2)cc1	/	6	/	2	/
CCc1nnc(NC(=O)CSc2ccc(-c3nc4ccccc4[nH]3)cn2)s1	-1	48*	-3	2	5
COc1ccc(/C=C2\SC(c3ccc(C)cc3)=NC2=O)cc1OC	6	-20	1	2	/
O=[N+]([O-])c1ccc2c(c1)/C(=N\O)c1ccccc1-2	-1	27*	-4	-9	2
